Results published in ChEMBL document CHEMBL2169780, “Design and synthesis of neuroprotective methylthiazoles and modification as NO-chimeras for neurodegenerative therapy” (J Med Chem, 2012).
Activity calls are given as the source filed them. The rule behind the calls is not given here.

Experiments:
[1] = Neuroprotective activity against oxygen-glucose deprivation-induced toxicity in Sprague-Dawley rat primary cortical neurons at 50 uM […] measured after 24 hrs by MTT assay relative to clomethiazole; format: functional, Cerebral cortex neuron
[2] = test system: Mus musculus; assay: Procognitive activity in C57BL/6 mouse assessed as reversal of scopolamine-induced memory deficit at 4.5 umol/kg, ip administered 10 mins post scopolamine-challenge and 20 mins prior to training measured after 24 hrs by step-through passive avoidance test; format: functional, organism-based
Outline: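 Male C57BL/6 mice, 8–10 weeks. Scopolamine 1.0 mg/kg i.p. given 30 min before training; drug at 4.5 µmol/kg i.p. given 20 min before training. At 24 h after training, latency to enter the dark compartment was recorded without shock. One-way ANOVA with Bonferroni test.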

[3] = Chemical stability of the compound in phosphate buffer at pH 7.4 after 5 days by HPLC-UV analysis; format: physicochemical; conditions: pH 7.4, 120 h
Outline: (§1)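 10 µM compound plus 10 µM internal standard in 100 mM phosphate buffer, pH 7.4, 2% DMSO final, held at room temperature in the autosampler. Repeated HPLC injections with UV detection at 254 nm and a C18 gradient. Parent-to-standard peak-area ratio divided by the time-zero value gives % remaining.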

[4] = Half life of the compound in phosphate buffer at pH 7.4 by HPLC-UV analysis; format: physicochemical; outline: as §1
[5] = test system: Cerebral cortex neuron; assay: Activation of Gamma-aminobutyric acid type-A receptor in Sprague-Dawley rat primary cortical neurons assessed as inhibition of glutamate-induced cytotoxicity at 50 uM incubated for 1 hr prior to glutamate-challenge measured after 24 hrs by MTT assay in presence of picrotoxin; format: cell-based
[6] = test system: Hippocampus; assay: Neuroprotective activity against amyloid beta-induced long term potentiation impairment in human APP […] mutant and PS1 M146L mutant transgenic mouse hippocampal slice at 100 uM incubated for 5 mins by field excitatory post-synaptic potential analysis; format: functional, tissue-based
Outline: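 APP/PS1 (line 6.2) hippocampal slices, 400 µm, kept at 29°C in oxygenated saline. CA1 fEPSPs recorded in stratum radiatum after a 15 min baseline at about 35% of maximal response. Compound at 100 µM perfused 5 min before theta-burst tetanus of the Schaffer collaterals. LTP analysed at 50–80 min by two-way ANOVA.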

[7] = test system: Cerebral cortex neuron; assay: Activation of Gamma-aminobutyric acid type-A receptor in Sprague-Dawley rat primary cortical neurons assessed as inhibition of glutamate-induced cytotoxicity at 50 uM […] measured after 24 hrs by MTT assay; format: cell-based
[8] = Drug uptake in C57BL/6 mouse brain at 4.5 umol/kg, ip after 20 mins; format: ADME, organism-based; conditions: read-out: Drug uptake
Outline: (§2)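 Male C57BL/6 mice, 8–10 weeks, dosed i.p. at 4.5 µmol/kg, four per drug. Brains taken 20 min later and extracted in cold acetonitrile/MeOH (1:1) with internal standard. Parent and metabolite quantified by LC-MS/MS in MRM mode against brain-matrix calibration of 1–100 ng/mL. Mean ± SEM, n=4.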

[9] = test system: Brain; assay: Drug uptake in C57BL/6 mouse brain assessed as [1-[beta-(4-Methyl-5-thiazolyl)ethanol]-4-(3-pyridinyl)]-1H-1,2,3-triazole level at 4.5 umol/kg, ip after 20 mins; format: ADME, organism-based; conditions: in vivo; outline: as §2
[10] = Neuroprotective activity against oxygen-glucose deprivation-induced toxicity in Sprague-Dawley rat primary cortical neurons assessed as increase in cell survival at 50 uM […] measured after 24 hrs by MTT assay relative to vehicle-treated control; format: functional, Cerebral cortex neuron
[11] = test system: Brain; assay: Drug uptake in C57BL/6 mouse brain assessed as beta-Phenyl-4-methyl-5-thiazoleethanol level at 4.5 umol/kg, ip after 20 mins; format: ADME, organism-based; conditions: in vivo; outline: as §2

## Cc1ncsc1CCO
[1]
  Activity: 14.11%

## Cc1ncsc1C(CO)c1ccc(F)cc1 (centres undefined)
[1]
  Activity: 98.9%

## Cc1ncsc1C(O)Cc1ccc(F)cc1 (centres undefined)
[1]
  Activity: 101%

## Cc1ncsc1C(c1ccccc1)n1cc(-c2cncn2C)nn1 (centres undefined)
[1]
  Activity: 93.9%

## Cc1ncsc1C(O)c1ccccc1 (centres undefined)
[1]
  Activity: 94%

## Cc1ncsc1C(CO[N+](=O)[O-])c1ccc(F)cc1 (centres undefined)
[2]
  Activity: Active
[3]
  Stability: Stable

## COC(c1ccccc1)c1scnc1C (centres undefined)
[1]
  Activity: 110.2%

## Cc1ncsc1C(OC(=O)C1(C)CC1)c1ccccc1 (centres undefined)
[4]
  half-life: 6.33 h

## Cc1ncsc1C(c1ccccc1)n1cc(-c2ccccc2)nn1 (centres undefined)
[1]
  Activity: 57.6%

## Cc1ncsc1C(c1ccc(F)cc1)n1cc(-c2cccnc2)nn1 (centres undefined)
[1]
  Activity: 87.2%

## Cc1ncsc1CCn1cc(-c2cccnc2)nn1
[5]
  Activity: inactive
[1]
  Activity: 99.6%

## Cc1ncsc1C(NC(=O)OCC1(CO[N+](=O)[O-])CC1)c1ccccc1 (centres undefined)
[2]
  Activity: Active
[6]
  Activity: inactive
[4]
  half-life: 50 h

## NCc1cc(O)no1
[5]
  Activity: inactive
[7]
  Activity: Active

## Cc1ncsc1C(CO)n1cc(-c2cccnc2)nn1 (centres undefined)
[5]
  Activity: inactive
[7]
  Activity: Active
[8]
  concentration at 20 min: 56.4 ng/mL
[1]
  Activity: 107.3%

## Cc1ncsc1C(O)c1ccc(Cl)cc1 (centres undefined)
[1]
  Activity: 25%

## Cc1ncsc1C(c1ccccc1)n1cc(-c2ccsc2)nn1 (centres undefined)
[1]
  Activity: 62%

## Cc1ncsc1C(c1ccccc1)n1cc(-c2ccncc2)nn1 (centres undefined)
[1]
  Activity: 90.2%

## Cc1ccc2c(c1)c1c(n2CCc2scnc2C)CCN(C)C1
[1]
  Activity: 15.4%

## Cc1ncsc1C(CO[N+](=O)[O-])n1cc(-c2cccnc2)nn1 (centres undefined)
[9]
  Drug uptake: 76.6 ng/mL
[8]
  concentration at 20 min: 2.1 ng/mL
[2]
  Activity: Active
[3]
  Stability: Stable

## Cc1ncsc1C(O)Cc1ccccc1 (centres undefined)
[1]
  Activity: 102%

## Cc1ncsc1C(c1ccccc1)n1cc(-c2ccccn2)nn1 (centres undefined)
[1]
  Activity: 50.9%

## Cc1ncsc1C(c1ccccc1)n1cc(Cc2ccccc2)nn1 (centres undefined)
[1]
  Activity: 88.3%

## Cc1ncsc1C(CO[N+](=O)[O-])n1nncc1-c1cccnc1 (centres undefined)
[2]
  Activity: Active
[3]
  Stability: Stable

## Cc1ncsc1C(CO)c1ccccc1 (centres undefined)
[5]
  Activity: inactive
[7]
  Activity: Active
[8]
  concentration at 20 min: 32.9 ng/mL
[1]
  Activity: 99.6%

## Cc1ncsc1C(c1ccccc1)n1ccnn1 (centres undefined)
[1]
  Activity: 58.1%

## Cc1ncsc1C(CO)n1nncc1-c1cccnc1 (centres undefined)
[1]
  Activity: 92.9%

## Cc1ncsc1C(c1ccccc1)n1cc(-c2cccnc2)nn1 (centres undefined)
[1]
  Activity: 108%

## Cc1ncsc1CCCl [CLOMETHIAZOLE]
[6]
  Activity: inactive
[10]
  Activity: 30%

## Cc1ncsc1C(OC(=O)C1(CO[N+](=O)[O-])CC1)c1ccccc1 (centres undefined)
[4]
  half-life: 0.578 h

## Cc1ncsc1C(CO[N+](=O)[O-])c1ccccc1 (centres undefined)
[11]
  Drug uptake: 9.5 ng/mL
[8]
  concentration at 20 min: 9.5 ng/mL
[2]
  Activity: Active
[6]
  Activity: Active
[3]
  Stability: Stable

## Cc1ncsc1C(OCCOCCO)c1ccccc1 (centres undefined)
[5]
  Activity: inactive
[7]
  Activity: Active
[1]
  Activity: 114.1%

## Cc1ncsc1C(O)c1ccc(F)cc1 (centres undefined)
[1]
  Activity: 36.8%

## Cc1ncsc1C(OCCOCCO[N+](=O)[O-])c1ccccc1 (centres undefined)
[2]
  Activity: Active
[3]
  Stability: Stable

## Cc1ncsc1C(CO)c1ccc(-c2cccnc2)cc1 (centres undefined)
[1]
  Activity: 25%

## Cc1ncsc1C(c1ccccc1)n1cc(-c2cncc(O)c2)nn1 (centres undefined)
[1]
  Activity: 104%

## Cc1ncsc1CCn1cc(-c2ccccc2)nn1
[1]
  Activity: 53.9%

## Cc1ncsc1C(NC(=O)OCCCCO[N+](=O)[O-])c1ccccc1 (centres undefined)
[2]
  Activity: Active
[3]
  Stability: Stable

## Cc1ncsc1C(NC(=O)C1(CO[N+](=O)[O-])CC1)c1ccccc1 (centres undefined)
[3]
  Stability: Stable

## Cc1ncsc1C(Cc1ccccc1)O[N+](=O)[O-] (centres undefined)
[3]
  Stability: Stable

## Cc1ncsc1CCn1ccnn1
[1]
  Activity: 51.5%
